From ChEMBL document CHEMBL1141534, “Synthesis of all stereoisomers of 3-hydroxypipecolic acid and 3-hydroxy-4,5-dehydropipecolic acid and their evaluation as glycosidase inhibitors” (Bioorg Med Chem Lett, 2008) come the findings set out here.

Assay [1] deals with T1, Beta-glucuronidase (Bos taurus) (UniProt A3KMY8).
T1 sequence (whole entry): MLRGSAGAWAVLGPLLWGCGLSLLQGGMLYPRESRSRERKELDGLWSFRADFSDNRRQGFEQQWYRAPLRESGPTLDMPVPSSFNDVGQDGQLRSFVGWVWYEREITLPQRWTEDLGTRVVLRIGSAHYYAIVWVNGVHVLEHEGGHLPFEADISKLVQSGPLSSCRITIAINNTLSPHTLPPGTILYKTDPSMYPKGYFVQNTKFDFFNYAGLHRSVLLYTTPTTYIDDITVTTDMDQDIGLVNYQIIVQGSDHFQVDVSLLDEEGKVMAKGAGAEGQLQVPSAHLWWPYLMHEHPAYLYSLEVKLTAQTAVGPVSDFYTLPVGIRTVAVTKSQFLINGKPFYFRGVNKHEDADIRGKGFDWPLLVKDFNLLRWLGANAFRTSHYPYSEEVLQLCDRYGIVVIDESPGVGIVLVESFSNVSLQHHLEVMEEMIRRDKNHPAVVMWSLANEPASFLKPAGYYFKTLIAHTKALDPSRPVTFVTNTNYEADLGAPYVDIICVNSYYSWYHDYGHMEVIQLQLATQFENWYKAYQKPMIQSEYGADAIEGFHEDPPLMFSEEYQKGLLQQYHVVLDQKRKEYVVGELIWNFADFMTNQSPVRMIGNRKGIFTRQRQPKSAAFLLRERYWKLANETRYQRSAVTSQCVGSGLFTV
The assay is described as follows: Inhibition of bovine liver beta-glucuronidase. Set-up: concentration or dose not given beside the values. Conditions: concentration not given here. Summed up: (§1)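 Enzyme activity was measured with the matching p-nitrophenyl glycoside as substrate at 10 mM, at each enzyme's optimum pH, with a suitable amount of enzyme per reaction. For line 4, the α-N-acetylgalactosaminidase came from chicken liver.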

The next assay deals with Escherichia coli. The assay is described as follows: Inhibition of Escherichia coli beta-glucuronidase. On the set-up: concentration or dose not given beside the values. The following applies: concentration not given here. The essentials:
as §1

The next assay is filed under the species Bos taurus. Kind of assay: (§2) Inhibition of bovine kidney beta-N-acetylglucosaminidase. Set-up: concentration or dose not given beside the values. Conditions: concentration not given here. Summed up: as §1
Assay [2] relates to alpha-N-acetylgalactosaminidase (Gallus gallus). The assay is described as follows: Inhibition of chick liver alpha-N-acetylgalactosaminidase. On the set-up: concentration or dose not given beside the values. Conditions: concentration not given here.
A short description of assay [3]: as §2. On the set-up: species or system Bos taurus. Summed up:
as §1

Structures are written as SMILES.

`O=C(O)[C@H]1NCC=C[C@H]1O`: the inhibition in assay [1] came out at 8.6%; with Escherichia coli, 3.3%; in the assay filed under Bos taurus it was 7.3%; in assay [2], 0.2%.

As to `O=C(O)[C@@H]1NCC=C[C@@H]1O`, the inhibition in assay [1] worked out at 10%; in the assay with Escherichia coli, 0.9%; in the assay listed under Bos taurus, 0.8%; in assay [2] it was 1.3%.

Turning to `O=C(O)[C@@H]1NCCC[C@H]1O`, the inhibition was 0.62% in assay [1], 20% in the assay on Escherichia coli, 32% in the assay listed under Bos taurus and 1.3% in assay [2].

For the compound `O=C(O)[C@@H]1NCC=C[C@H]1O`, the inhibition was 0.2% in assay [1], 0.9% in the assay on Escherichia coli, 15% in the assay listed under Bos taurus and 3.2% in assay [2].

Turning to `O=C(O)[C@@H]1NCCC[C@@H]1O`, the inhibition amounted to 15% in assay [1], 23% in the assay on Escherichia coli, 47% in the assay filed under Bos taurus and 3.2% in assay [2].

`O=C(O)[C@H]1NCCC[C@H]1O`: the inhibition in assay [1] is 0.18%; in the assay on Escherichia coli, 24%; in the assay filed under Bos taurus, 20%; in assay [2], 2.5%.

Regarding `O=C(O)[C@H]1NCCC[C@@H]1O`, the inhibition was determined as 0.89% in assay [1], 31% in the assay with Escherichia coli, 38% in the assay listed under Bos taurus and 5.2% in assay [2].

As to `O=C(O)[C@H]1NCC=C[C@@H]1O`, the inhibition in assay [1] was found to be 19%; in the assay with Escherichia coli, 2%; in the assay filed under Bos taurus, 58%; in assay [2], 25%. Half-maximal inhibition in assay [3] (IC50) required 720 µM.

By inhibition is commonly meant how much of the control response was suppressed. For orientation: IC50 means the concentration needed to halve the response being measured.
